Reference: ChEMBL document CHEMBL3102739, “Synthesis and antiproliferative activity of conformationally restricted 1,2,3-triazole analogues of combretastatins in the sea urchin embryo model and against human cancer cell lines” (Bioorg Med Chem, 2014)

Assays:
[1] = Growth inhibition of human UO31 cells after 48 hrs by SRB assay; assay type: functional; settings: UO-31, 48 h
TK-10 = experiment: Growth inhibition of human TK10 cells after 48 hrs by SRB assay; assay type: functional; settings: TK-10, 48 h
[2] = Growth inhibition of human RXF393 cells after 48 hrs by SRB assay; assay type: functional; settings: RXF 393, 48 h
SN12C = experiment: Growth inhibition of human SN12C cells after 48 hrs by SRB assay; assay type: functional
ACHN = experiment: Growth inhibition of human ACHN cells after 48 hrs by SRB assay; assay type: functional
CAKI-1 = experiment: Growth inhibition of human CAKI-1 cells after 48 hrs by SRB assay; assay type: functional; settings: CAKI-1, 48 h
786-0 = experiment: Growth inhibition of human 786-0 cells after 48 hrs by SRB assay; assay type: functional; settings: 786-0, 48 h
A498 = experiment: Growth inhibition of human A498 cells after 48 hrs by SRB assay; assay type: functional; settings: A498, 48 h
SK-OV-3 = experiment: Growth inhibition of human SKOV3 cells after 48 hrs by SRB assay; assay type: functional; settings: SK-OV-3, 48 h
OVCAR-8 = experiment: Growth inhibition of human OVCAR8 cells after 48 hrs by SRB assay; assay type: functional; settings: OVCAR-8, 48 h
[3] = Growth inhibition of human OVCAR4 cells after 48 hrs by SRB assay; assay type: functional; settings: OVCAR-4, 48 h
[4] = Growth inhibition of human OVCAR5 cells after 48 hrs by SRB assay; assay type: functional; settings: OVCAR-5, 48 h
OVCAR-3 = experiment: Growth inhibition of human OVCAR3 cells after 48 hrs by SRB assay; assay type: functional; settings: OVCAR-3, 48 h
IGROV-1 = experiment: Growth inhibition of human IGROV1 cells after 48 hrs by SRB assay; assay type: functional; settings: IGROV-1, 48 h
[5] = Growth inhibition of human UACC257 cells after 48 hrs by SRB assay; assay type: functional; settings: UACC-257, 48 h
UACC-62 = experiment: Growth inhibition of human UACC62 cells after 48 hrs by SRB assay; assay type: functional; settings: UACC-62, 48 h
SK-MEL-5 = experiment: Growth inhibition of human SK-MEL-5 cells after 48 hrs by SRB assay; assay type: functional; settings: SK-MEL-5, 48 h
SK-MEL-2 = experiment: Growth inhibition of human SK-MEL-2 cells after 48 hrs by SRB assay; assay type: functional; settings: SK-MEL-2, 48 h
SK-MEL-28 = experiment: Growth inhibition of human SK-MEL-28 cells after 48 hrs by SRB assay; assay type: functional; settings: SK-MEL-28, 48 h
M14 = experiment: Growth inhibition of human M14 cells after 48 hrs by SRB assay; assay type: functional; settings: M14, 48 h
LOX IMVI = experiment: Growth inhibition of human LOXIMVI cells after 48 hrs by SRB assay; assay type: functional
Malme-3M = experiment: Growth inhibition of human MALME-3M cells after 48 hrs by SRB assay; assay type: functional
U-251 = experiment: Growth inhibition of human U251 cells after 48 hrs by SRB assay; assay type: functional; settings: U-251, 48 h
SNB-75 = experiment: Growth inhibition of human SNB75 cells after 48 hrs by SRB assay; assay type: functional; settings: SNB-75, 48 h
[6] = Growth inhibition of human SF539 cells after 48 hrs by SRB assay; assay type: functional; settings: SF-539, 48 h
SNB-19 = experiment: Growth inhibition of human SNB19 cells after 48 hrs by SRB assay; assay type: functional; settings: SNB-19, 48 h
SF-295 = experiment: Growth inhibition of human SF295 cells after 48 hrs by SRB assay; assay type: functional; settings: SF-295, 48 h
SF-268 = experiment: Growth inhibition of human SF268 cells after 48 hrs by SRB assay; assay type: functional; settings: SF-268, 48 h
SW-620 = experiment: Growth inhibition of human SW620 cells after 48 hrs by SRB assay; assay type: functional; settings: SW-620, 48 h
KM12 = experiment: Growth inhibition of human KM12 cells after 48 hrs by SRB assay; assay type: functional; settings: KM12, 48 h
HT-29 = experiment: Growth inhibition of human HT-29 cells after 48 hrs by SRB assay; assay type: functional; settings: HT-29, 48 h
HCT-15 = experiment: Growth inhibition of human HCT15 cells after 48 hrs by SRB assay; assay type: functional; settings: HCT-15, 48 h
[7] = Growth inhibition of human HCC2998 cells after 48 hrs by SRB assay; assay type: functional; settings: HCC 2998, 48 h
HCT-116 = experiment: Growth inhibition of human HCT116 cells after 48 hrs by SRB assay; assay type: functional; settings: HCT-116, 48 h
COLO 205 = experiment: Growth inhibition of human COLO205 cells after 48 hrs by SRB assay; assay type: functional; settings: COLO 205, 48 h
NCI-H522 = experiment: Growth inhibition of human NCI-H522 cells after 48 hrs by SRB assay; assay type: functional; settings: NCI-H522, 48 h
NCI-H460 = experiment: Growth inhibition of human NCI-H460 cells after 48 hrs by SRB assay; assay type: functional; settings: NCI-H460, 48 h
NCI-H322M = experiment: Growth inhibition of human NCI-H322M cells after 48 hrs by SRB assay; assay type: functional
NCI-H23 = experiment: Growth inhibition of human NCI-H23 cells after 48 hrs by SRB assay; assay type: functional; settings: NCI-H23, 48 h
NCI-H226 = experiment: Growth inhibition of human NCI-H226 cells after 48 hrs by SRB assay; assay type: functional; settings: NCI-H226, 48 h
[8] = Growth inhibition of human HOP92 cells after 48 hrs by SRB assay; assay type: functional; settings: HOP-92, 48 h
[9] = Growth inhibition of human EKVX cells after 48 hrs by SRB assay; assay type: functional
HOP-62 = experiment: Growth inhibition of human HOP62 cells after 48 hrs by SRB assay; assay type: functional; settings: HOP-62, 48 h
A549 = experiment: Growth inhibition of human A549 cells after 48 hrs by SRB assay; assay type: functional; settings: A549, 48 h
RPMI-8226 = experiment: Growth inhibition of human RPMI8226 cells after 48 hrs by SRB assay; assay type: functional; settings: RPMI-8226, 48 h
SR = experiment: Growth inhibition of human SR cells after 48 hrs by SRB assay; assay type: functional
MOLT-4 = experiment: Growth inhibition of human MOLT4 cells after 48 hrs by SRB assay; assay type: functional; settings: MOLT-4, 48 h
K562 = experiment: Growth inhibition of human K562 cells after 48 hrs by SRB assay; assay type: functional; settings: K562, 48 h
CCRF-CEM = experiment: Growth inhibition of human CCRF-CEM cells after 48 hrs by SRB assay; assay type: functional
HL-60(TB) = experiment: Growth inhibition of human HL-60(TB) cells after 48 hrs by SRB assay; assay type: functional; settings: HL-60, 48 h
Paracentrotus lividus [10] = experiment: Antimitotic activity against sea urchin embryo free-swimming blastula model assessed as embryo spinning compound treated at 8 to 10 hrs post-fertilization measured after 0.25 to 20 hrs; assay type: functional, Blastula stage
Paracentrotus lividus [11] = experiment: Antimitotic activity against sea urchin embryo model assessed as cleavage arrest of fertilized egg compound treated at 8 to 20 mins post-fertilization and 45 to 55 mins prior to first mitotic cycle completion measured 2.5 to 5.5 hrs post-fertilization; assay type: functional
Procedure, shortened: (§1)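 Fertilized eggs are exposed 8–20 min after fertilization to 2-fold decreasing concentrations. Stocks are 10 mM in DMSO, then diluted 10-fold in 95% EtOH; final DMSO is at most 0.05% and EtOH at most 1%. Embryos are kept as a monolayer, up to 2000 embryos/mL, in filtered seawater at room temperature. The value is the threshold concentration giving cleavage alteration, embryo death before hatching or full mitotic arrest. Duplicates were run.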

Paracentrotus lividus [12] = experiment: Antimitotic activity against sea urchin embryo model assessed as cleavage alteration of fertilized egg compound treated at 8 to 20 mins post-fertilization and 45 to 55 mins prior to first mitotic cycle completion measured 2.5 to 5.5 hrs post-fertilization; assay type: functional; procedure, shortened: as §1
B16 = experiment: Cytotoxicity against mouse B16 cells by MTT assay; assay type: functional, cell-based

COc1ccc(/C=C\c2cc(OC)c(OC)c(OC)c2)cc1O [COMBRETASTATIN A4]
GI50 [1]: 19 nM | GI50 (TK-10): 100 nM | GI50 [2]: 2 nM | GI50 (SN12C): 6 nM | GI50 (ACHN): 6 nM | GI50 (CAKI-1): 26 nM | GI50 (786-0): 100 nM | GI50 (A498): 6 nM | GI50 (SK-OV-3): 59 nM | GI50 (OVCAR-8): 3 nM | GI50 [3]: 14 nM | GI50 [4]: 100 nM | GI50 (OVCAR-3): 2 nM | GI50 (IGROV-1): 15 nM | GI50 [5]: 3 nM | GI50 (UACC-62): 6 nM | GI50 (SK-MEL-5): 4 nM | GI50 (SK-MEL-2): 4 nM | GI50 (SK-MEL-28): 8 nM | GI50 (M14): 3 nM | GI50 (LOX IMVI): 3 nM | GI50 (Malme-3M): 20 nM | GI50 (U-251): 4 nM | GI50 (SNB-75): 8 nM | GI50 [6]: 3 nM | GI50 (SNB-19): 4 nM | GI50 (SF-295): 4 nM | GI50 (SF-268): 6 nM | GI50 (SW-620): 3 nM | GI50 (KM12): 5 nM | GI50 (HT-29): 100 nM | GI50 (HCT-15): 4 nM | GI50 [7]: 63 nM | GI50 (HCT-116): 3 nM | GI50 (COLO 205): 100 nM | GI50 (NCI-H522): 2 nM | GI50 (NCI-H460): 3 nM | GI50 (NCI-H322M): 7 nM | GI50 (NCI-H23): 3 nM | GI50 (NCI-H226): 4 nM | GI50 [8]: 3 nM | GI50 [9]: 86 nM | GI50 (HOP-62): 3 nM | GI50 (A549): 16 nM | GI50 (RPMI-8226): 3 nM | GI50 (SR): 3 nM | GI50 (MOLT-4): 3 nM | GI50 (K562): 2 nM | GI50 (CCRF-CEM): 3 nM | GI50 (HL-60(TB)): 2 nM | EC (Paracentrotus lividus [10]): 0.05 µM | EC (Paracentrotus lividus [11]): 0.01 µM | EC (Paracentrotus lividus [12]): 0.002 µM

COc1cc(/C=C\c2ccc(N)cc2)cc(OC)c1OC
IC50 (B16): 56000 nM
